Assay results published in ChEMBL document CHEMBL4406801, “Novel Human Aminopeptidase N Inhibitors: Discovery and Optimization of Subsite Binding Interactions” (J Med Chem, 2019).
In brackets after ≈: the same amount, converted by molar mass. Activity calls are given as the source filed them. The rule behind the calls is not given here.

How the values were obtained:
[1] = Inhibition of Plasmodium falciparum M1 aminopeptidase; settings: read-out: Ki(app)
[2] = target: T1, Aminopeptidase N (Homo sapiens, UniProt P15144); assay: Inhibition of soluble human APN ectodomain stably expressed in HEK293 GnTI(-) cells using H-Leu-NHMec as substrate preincubated for 10 mins followed by substrate addition and measured for 1 hr by spectrofluorimetric method; settings: read-out: Ki(app)
[3] = Half life in Swiss mouse plasma at 1000 ng/ml by LC-MS analysis; type: ADME, cell-free
[4] = Intrinsic clearance in human liver microsomes assessed per mg protein at 1 uM in presence of NADPH; type: ADME, Microsome; settings: read-out: CLH
[5] = target: Neutrophil collagenase (Homo sapiens) (UniProt P22894); assay: Inhibition of MMP8 (unknown origin) using QF-24 as substrate preincubated for 1 hr followed by substrate addition and measured at 1 min interval for 1 hr by fluorescence assay
[6] = Half life in mouse liver microsomes at 1 uM in presence of NADPH; type: ADME, Microsome
[7] = Kinetic solubility of the compound in 0.01 M HCl at pH 2 after 30 mins by nephelometry; type: physicochemical; settings: read-out: Kinetic_solubility
In short: (§1)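 Kinetic solubility read by nephelometry under pH 2 (stomach-like) and pH 6.5 (upper fasted small intestine-like) conditions.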

[8] = Half life in human plasma at 1000 ng/ml by LC-MS analysis; type: ADME, cell-free
[9] = Kinetic solubility of the compound in phosphate buffer at pH 6.5 after 30 mins by nephelometry; type: physicochemical; settings: read-out: Kinetic_solubility; in short: as §1
[10] = target: Matrix metalloproteinase-9 (Homo sapiens, UniProt P14780); assay: Inhibition of MMP9 (unknown origin) using QF-24 as substrate preincubated for 1 hr followed by substrate addition and measured at 1 min interval for 1 hr by fluorescence assay
[11] = target: 72 kDa type IV collagenase (Homo sapiens, UniProt P08253); assay: Inhibition of MMP2 (unknown origin) using QF-24 as substrate preincubated for 1 hr followed by substrate addition and measured at 1 min interval for 1 hr by fluorescence assay
[12] = target: T1, Aminopeptidase N; assay: Potency index, ratio of bestatin Ki(app) to test compound Ki(app) for soluble human APN ectodomain stably expressed in HEK293 GnTI(-) cells; type: cell-based
[13] = Intrinsic clearance in mouse liver microsomes assessed per mg protein at 1 uM in presence of NADPH; type: ADME, Microsome; settings: read-out: CLH
[14] = Partition coefficient, log D of compound at pH 7.4 by HPLC analysis; type: physicochemical; settings: octanol/water
In short: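 LogD at pH 7.4 estimated by a chromatographic method.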

[15] = Half life in human liver microsomes at 1 uM in presence of NADPH; type: ADME, Microsome
[16] = target: T2, Matrilysin (Homo sapiens) (UniProt P09237); assay: Inhibition of MMP7 (unknown origin) using QF-24 as substrate preincubated for 1 hr followed by substrate addition and measured at 1 min interval for 1 hr by fluorescence assay
T2 sequence (whole entry): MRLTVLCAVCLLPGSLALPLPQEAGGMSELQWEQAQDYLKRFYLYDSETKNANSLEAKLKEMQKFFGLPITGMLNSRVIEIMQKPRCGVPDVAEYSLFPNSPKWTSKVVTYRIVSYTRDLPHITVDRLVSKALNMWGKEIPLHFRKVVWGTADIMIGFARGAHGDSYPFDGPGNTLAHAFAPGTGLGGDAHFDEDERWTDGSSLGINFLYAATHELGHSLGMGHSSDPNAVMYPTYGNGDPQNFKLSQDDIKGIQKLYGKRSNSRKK

[17] = Cytotoxicity against human AD293 cells measured after 72 hrs by celltitre-blue assay; type: cell-based
[18] = Solubility of the compound in methanol; type: physicochemical
[19] = target: T1, Aminopeptidase N; assay: Potency index, ratio of tosedostat Ki(app) to test compound Ki(app) for soluble human APN ectodomain stably expressed in HEK293 GnTI(-) cells; type: cell-based

Sequence of 72 kDa type IV collagenase (P08253 whole entry, the tested form may be a part): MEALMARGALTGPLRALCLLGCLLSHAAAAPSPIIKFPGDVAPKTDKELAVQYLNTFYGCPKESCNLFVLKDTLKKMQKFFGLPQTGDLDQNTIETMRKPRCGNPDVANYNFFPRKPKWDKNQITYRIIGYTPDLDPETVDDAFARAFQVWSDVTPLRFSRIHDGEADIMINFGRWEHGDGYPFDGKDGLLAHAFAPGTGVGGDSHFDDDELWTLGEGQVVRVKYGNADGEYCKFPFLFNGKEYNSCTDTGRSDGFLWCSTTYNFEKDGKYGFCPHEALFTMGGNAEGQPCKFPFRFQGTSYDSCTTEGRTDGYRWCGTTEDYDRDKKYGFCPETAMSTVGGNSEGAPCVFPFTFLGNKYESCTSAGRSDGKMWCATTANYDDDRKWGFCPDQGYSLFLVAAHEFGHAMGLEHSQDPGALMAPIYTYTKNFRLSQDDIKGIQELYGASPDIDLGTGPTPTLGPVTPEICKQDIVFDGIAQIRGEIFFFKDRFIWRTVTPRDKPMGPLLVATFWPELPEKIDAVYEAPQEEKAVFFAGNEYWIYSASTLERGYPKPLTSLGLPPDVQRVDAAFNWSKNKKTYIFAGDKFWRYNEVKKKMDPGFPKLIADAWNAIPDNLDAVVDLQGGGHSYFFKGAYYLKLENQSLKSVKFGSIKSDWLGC
T1 sequence (P15144 whole entry, the tested form may be a part): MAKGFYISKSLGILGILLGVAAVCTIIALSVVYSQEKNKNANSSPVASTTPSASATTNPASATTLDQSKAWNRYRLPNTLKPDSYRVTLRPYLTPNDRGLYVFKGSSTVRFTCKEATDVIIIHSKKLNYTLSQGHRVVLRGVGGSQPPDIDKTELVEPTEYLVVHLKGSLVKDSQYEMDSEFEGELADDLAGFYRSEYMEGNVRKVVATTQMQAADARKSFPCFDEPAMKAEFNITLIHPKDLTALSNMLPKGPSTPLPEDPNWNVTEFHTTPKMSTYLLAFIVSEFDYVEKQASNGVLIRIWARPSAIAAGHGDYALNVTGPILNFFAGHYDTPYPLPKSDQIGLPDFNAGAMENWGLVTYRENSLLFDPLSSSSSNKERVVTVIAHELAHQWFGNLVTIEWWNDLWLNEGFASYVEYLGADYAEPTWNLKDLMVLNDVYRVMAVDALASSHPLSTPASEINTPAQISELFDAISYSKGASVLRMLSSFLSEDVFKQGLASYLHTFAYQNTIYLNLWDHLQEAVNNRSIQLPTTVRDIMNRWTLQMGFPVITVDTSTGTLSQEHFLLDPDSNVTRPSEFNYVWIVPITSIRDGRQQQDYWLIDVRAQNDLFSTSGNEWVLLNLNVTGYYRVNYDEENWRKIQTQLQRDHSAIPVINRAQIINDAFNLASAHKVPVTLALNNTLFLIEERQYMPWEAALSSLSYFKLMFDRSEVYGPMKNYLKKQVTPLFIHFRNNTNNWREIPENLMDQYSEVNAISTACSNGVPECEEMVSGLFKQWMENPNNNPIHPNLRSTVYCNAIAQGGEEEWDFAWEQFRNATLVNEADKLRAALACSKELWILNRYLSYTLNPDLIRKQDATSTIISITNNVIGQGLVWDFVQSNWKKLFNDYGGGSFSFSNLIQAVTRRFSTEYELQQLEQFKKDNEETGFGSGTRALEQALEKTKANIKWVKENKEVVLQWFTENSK
Sequence of Matrix metalloproteinase-9 (P14780 whole entry): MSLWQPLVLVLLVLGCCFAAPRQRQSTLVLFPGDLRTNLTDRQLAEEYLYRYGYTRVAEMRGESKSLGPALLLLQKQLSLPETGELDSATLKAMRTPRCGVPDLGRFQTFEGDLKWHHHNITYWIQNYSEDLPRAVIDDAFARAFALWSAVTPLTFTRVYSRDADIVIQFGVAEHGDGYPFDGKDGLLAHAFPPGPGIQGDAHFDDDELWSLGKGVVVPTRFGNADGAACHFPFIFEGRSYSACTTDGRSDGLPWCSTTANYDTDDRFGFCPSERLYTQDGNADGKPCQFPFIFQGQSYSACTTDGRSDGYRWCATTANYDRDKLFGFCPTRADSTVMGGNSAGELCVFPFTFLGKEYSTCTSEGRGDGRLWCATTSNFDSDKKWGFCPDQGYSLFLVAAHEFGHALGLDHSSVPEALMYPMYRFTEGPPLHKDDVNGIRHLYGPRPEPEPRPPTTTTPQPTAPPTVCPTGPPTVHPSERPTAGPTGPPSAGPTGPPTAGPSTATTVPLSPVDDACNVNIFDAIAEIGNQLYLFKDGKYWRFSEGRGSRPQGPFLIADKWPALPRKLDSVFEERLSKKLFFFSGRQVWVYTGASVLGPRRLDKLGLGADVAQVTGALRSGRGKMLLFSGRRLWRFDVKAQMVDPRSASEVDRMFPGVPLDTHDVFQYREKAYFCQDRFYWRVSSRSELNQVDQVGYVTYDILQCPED
Sequence of Neutrophil collagenase (Homo sapiens) (P22894 101-467 limits assumed): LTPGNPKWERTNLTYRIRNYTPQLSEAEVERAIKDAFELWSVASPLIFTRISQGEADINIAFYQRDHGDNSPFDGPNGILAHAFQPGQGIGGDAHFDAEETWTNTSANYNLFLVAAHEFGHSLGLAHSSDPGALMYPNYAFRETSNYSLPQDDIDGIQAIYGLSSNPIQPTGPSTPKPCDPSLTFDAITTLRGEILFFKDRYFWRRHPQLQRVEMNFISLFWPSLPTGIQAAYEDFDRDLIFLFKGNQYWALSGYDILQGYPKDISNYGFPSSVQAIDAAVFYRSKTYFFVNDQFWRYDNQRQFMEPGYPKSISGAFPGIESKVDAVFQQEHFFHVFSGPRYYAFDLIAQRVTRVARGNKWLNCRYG

CC(C)C[C@H](NC(=O)[C@@H](O)[C@H](N)Cc1ccccc1)C(=O)O [UBENIMEX]
Ki [1]: 1.53 µM

CS(=O)(=O)Nc1ccc(C(=O)NC(C(=O)NO)c2ccc(-c3cc(F)c(F)c(F)c3)cc2)cc1 (stereo not drawn)
Ki [2]: 0.0045 µM
half-life at 1000 ng/ml [3]: > 17 h
microsomal CLint at 1 µM [4]: < 7 µL/min/mg
inhibition [5]: inactive
half-life at 1 µM [6]: > 4.17 h
solubility kinetic at 0.5 h [7]: 12.5 to 25 µg/mL (≈ 25.3 to 50.7 µM)
half-life at 1000 ng/ml [8]: > 17 h
solubility kinetic at 0.5 h [9]: 12.5 to 25 µg/mL (≈ 25.3 to 50.7 µM)
IC50 [10]: > 100 µM
IC50 [11]: 1.3 µM
Ratio Ki(app) [12]: 527
microsomal CLint at 1 µM [13]: < 7 µL/min/mg
logD [14]: 2.8
half-life at 1 µM [15]: > 4.17 h
inhibition [16]: inactive
CC50 at 72 h [17]: 41 µM

O=C(Cc1ccc(F)c(O)c1)NC(C(=O)NO)c1ccc(-c2cc(F)c(F)c(F)c2)cc1 (stereo not drawn)
solubility [18]: Insoluble

O=C(Cc1ccc(O)c(O)c1)NC(C(=O)NO)c1ccc(-c2cc(F)c(F)c(F)c2)cc1 (stereo not drawn)
solubility [18]: Insoluble

CNC(=O)[C@@H](NC(=O)[C@H](CC(C)C)[C@H](O)C(=O)NO)C(C)(C)C
inhibition [5]: Active
inhibition [16]: Active

O=C(Cc1ccc(O)cc1)NC(C(=O)NO)c1ccc(-c2cc(F)c(F)c(F)c2)cc1 (stereo not drawn)
solubility [18]: Insoluble

CC(C)(C)C(=O)NC(C(=O)NO)c1ccc(-c2cc(F)c(F)c(F)c2)cc1 (stereo not drawn)
Ki [2]: 0.118 µM
Ki [1]: 0.331 µM
inhibition [5]: inactive
Ratio Ki(app) [12]: 10 to 20
inhibition [16]: inactive
Ratio Ki(app) [19]: 10 to 20

CC(C)C[C@@H](C(=O)N[C@H](C(=O)OC1CCCC1)c1ccccc1)[C@H](O)C(=O)NO [TOSEDOSTAT]
Ki [2]: 1.18 µM
Ki [1]: 6.15 µM
inhibition [5]: Active
IC50 [10]: 1.5 µM
IC50 [11]: 0.19 µM
inhibition [16]: Active

NS(=O)(=O)Nc1ccc(C(=O)NC(C(=O)NO)c2ccc(-c3cc(F)c(F)c(F)c3)cc2)cc1 (stereo not drawn)
Ki [2]: 0.0082 µM
half-life at 1000 ng/ml [3]: > 17 h
microsomal CLint at 1 µM [4]: < 7 µL/min/mg
inhibition [5]: inactive
half-life at 1 µM [6]: > 4.17 h
solubility kinetic at 0.5 h [7]: 6.3 to 12.5 µg/mL (≈ 12.7 to 25.3 µM)
half-life at 1000 ng/ml [8]: > 17 h
solubility kinetic at 0.5 h [9]: 12.5 to 25 µg/mL (≈ 25.3 to 50.6 µM)
IC50 [10]: > 100 µM
IC50 [11]: 2.1 µM
microsomal CLint at 1 µM [13]: < 7 µL/min/mg
logD [14]: 2.6
half-life at 1 µM [15]: > 4.17 h
inhibition [16]: inactive
CC50 at 72 h [17]: 149 µM

O=C(NC(C(=O)NO)c1ccc(-c2cc(F)c(F)c(F)c2)cc1)c1ccc(O)c(O)c1 (stereo not drawn)
solubility [18]: Insoluble

COC(=O)C(NC(=O)CC(=O)O)c1ccc(-c2cc(F)c(F)c(F)c2)cc1 (stereo not drawn)
solubility [18]: Insoluble

O=C(Cc1ccc(O)c(F)c1)NC(C(=O)NO)c1ccc(-c2cc(F)c(F)c(F)c2)cc1 (stereo not drawn)
solubility [18]: Insoluble

O=C(NO)C(NCc1ccc(F)c(O)c1)c1ccc(-c2cc(F)c(F)c(F)c2)cc1 (stereo not drawn)
Ki [2]: > 1000 µM
